Screening results (PubChem BioAssay)
This is one part of a sample in which hits are shown more often than they occur.
ALR inh – human ALR oxidase inhibition via reduced H2O2; AID 485317; 3.8% of 290,000 active; purified ALR, DTT oxidation, H2O2 HRP-luminol luminescence; inhibition, % (no concentration beside the values);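 active = mean replicate inhibition above about 79%, with every replicate also reaching it, limit read from the data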
Target sequence (P55789 whole entry, looked up): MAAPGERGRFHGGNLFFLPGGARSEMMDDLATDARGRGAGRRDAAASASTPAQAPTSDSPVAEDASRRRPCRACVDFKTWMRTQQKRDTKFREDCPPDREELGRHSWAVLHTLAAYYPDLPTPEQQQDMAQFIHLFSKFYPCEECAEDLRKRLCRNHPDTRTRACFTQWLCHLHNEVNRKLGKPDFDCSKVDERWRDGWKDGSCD
N-glyco inh – blocks N-linked glycosylation in D54 reporter cells. D54 ERlucT glycosylation luciferase reporter, 24 h; percent of 100 nM tunicamycin response. reporter increase, % at 12.5 µM. 0.23% of 360,000 active. AID 588692;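 active = mean luciferase reporter signal, scaled so untreated is 0 and the glycosylation-blocking control 100, at or above a set limit in every replicate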;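 also: luciferase carries N-glycosylation sites so blocking glycosylation raises the light; 0% = median of neutral control wells and 100% = median of 100 nM tunicamycin wells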
T cell modulator – modulates CD8 T cell binding to vesicles. 2C CD8+ T cell-vesicle binding, flow cytometry; active compounds read low. response (vesicle binding), % at 7 µM. 0.068% of 330,000 active. AID 2052;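 active = response, share of CD8 T cells binding vesicles, and their 90th percentile fluorescence all below set limits, cut at about 80% in these data, passing the limit was not always enough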;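 also: values below 100% mean blocked vesicle binding to the CD8+ T cells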
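Assay system: 2C TCR transgenic mouse naive CD8+ T cells, MACS-purified | Read-out: CD8+ gate FL2 mean fluorescence as % of same-row positive control | Signal: High-throughput flow cytometry with anti-B7-1 and anti-CD8 staining | Timing: Binding step 1.5 h, 37 °C, antibody labelling 20 min, ice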
An asterisk follows results filed as active; i = inactive; ? = inconclusive; nt = no result shown.

SMILES	ALR inh	N-glyco inh	T cell modulator
Cc1ccc(C(=O)CSc2nc(N)cc(=O)[nH]2)cc1C	99*	3	181
O=c1cc(CO)oc(CN2CCN(c3cccc(C(F)(F)F)c3)CC2)c1O	?	-1	0
O=C(CCSc1ccc(Cl)cc1)N1CCN(c2ccc(O)cc2)CC1	100*	-2	42
CCC(C)(C)c1ccc(Oc2cccc(C(=O)O)c2)cc1	39	1	75
O=C(O)c1ccccc1NC(=O)c1ccccc1Nc1ccccc1	98*	-4	221
CC(C)(C)CC(=O)Nc1cccc2c1CCCC2	2	-2	342
COC(=O)c1sccc1NC(=O)c1cc2c(s1)CCCC2	26	1	101
CCc1nc2c(OCCOc3ccc(F)cc3)cccn2c1N(C=O)Cc1ccccc1	nt	-2	nt
Cc1ccc(NC2CCCN(C(=O)c3cccnc3)C2)cc1C (stereo not given)	93*	2	751
Cn1c(CN2CCOCC2)nnc1SCc1cccc(F)c1	-1	-2	247
O=C1CSC(c2ccccn2)N1c1ccc(Br)cc1 (stereo not given)	45	1	238
CCC(Sc1nc(C)cc(=O)[nH]1)C(=O)Nc1nc(-c2ccccc2)cs1 (stereo not given)	48	0	444
Cc1cc(C)c(S(=O)(=O)N2CCCCC2CCNC(=O)C(=O)NCc2ccccn2)c(C)c1 (stereo not given)	-2	-4	144
Cc1c(C(=O)NCCNc2ncc(C(F)(F)F)cc2Cl)cccc1[N+](=O)[O-]	nt	2	342
Cn1c2ccccc2c2cc(/C=N/NC(=O)c3cc(O)cc(O)c3)ccc21	2	8	228
Nc1ccc2nc(NC(=O)C3CCCCC3)sc2c1	99*	0	545
CC(=O)C1=C(C)NC(SCc2cccc3ccccc23)=C(C#N)C1c1ccco1 (stereo not given)	99*	-2	214
Cc1ccc(C2NC(=O)c3c(sc(C)c3C)N2)c(O)c1 (stereo not given)	92*	2	568
CC(=O)c1ccc(NC(=S)NCc2ccc(Cl)cc2Cl)cc1	nt	-5	147
CCCOc1ccc(-c2c(C(=O)N/N=C(\C)c3cccs3)nnn2-c2nonc2N)cc1	-1	-1	126
N#CCC(=O)Nc1ccc(C(=O)Nc2cccc(S(=O)(=O)N3CCCC3)c2)cc1	nt	2	nt
O=C(COC(=O)/C=C/c1ccc(F)cc1)NC1CC1	nt	0	186
COc1ccc(COC(=O)C2=C(C)NC(=O)NC2c2cc(Br)c(O)c(OC)c2)cc1 (stereo not given)	31	1	i
COc1ccc(NC(=O)CCC(=O)c2cccs2)cc1Cl	-3	3	201
CCc1ccc(N2CC(C(=O)OCC(=O)Nc3ccc([N+](=O)[O-])cc3)CC2=O)cc1 (stereo not given)	1	2	412
SMILES	ALR inh	N-glyco inh	T cell modulator
O=c1[nH]c(C2CCN(S(=O)(=O)c3cccc([N+](=O)[O-])c3)CC2)nc2c1nnn2Cc1ccccc1	3	7	173
Cc1ccc(NC(=O)CSc2nc(=O)n(CCN(C)C)c3c2CCCC3)cc1Cl	98*	-1	749
COc1ccc(Cc2noc(CN3CCCC(OCc4ccccn4)C3)n2)cc1OC (stereo not given)	-15	4	958
CCN1C(=O)N(CC)c2cccc3cccc1c23	-15	2	834
O=C(CSc1nc(O)c(Cc2ccccc2)c(=O)[nH]1)Nc1nnc(SCc2ccccc2)s1	30	1	135
COc1ccccc1C1CC(=O)Oc2cc(C)c(Br)c(C)c21 (stereo not given)	nt	2	nt
Cc1nnc(NC(=O)c2nc(S(=O)(=O)Cc3ccccc3)ncc2Cl)s1	99*	4	680
Cc1ccc(-c2nc3ncccn3c2Nc2ccccc2C)o1	98*	-1	205
Cc1cc(N2C(=O)C(O)=C(C(=O)c3cc4ccccc4o3)C2c2ccc(OC(C)C)cc2)no1 (stereo not given)	96*	3	334
S=c1nc(-c2cc(Cl)cc(Cl)c2)[nH][nH]1	98*	2	374
COc1ccccc1OCC(=O)Nn1c(=S)[nH]c2ncccc2c1=O	91*	-1	554
COc1cccc(NC(=O)COC(=O)/C=C/c2c(C)nn(-c3ccccc3)c2C)c1	nt	0	460
FC(F)(F)c1ccc(-c2noc(CN3CCCN(C4CCCCC4)CC3)n2)cc1	11	-4	151
COc1ccc(S(=O)(=O)N2CCN(C(=O)C3COc4ccccc4O3)CC2)cc1 (stereo not given)	3	-2	237
COc1cnc(SCc2ccc(Cl)cc2)nc1Cl	98*	-4	559
O=C(NCCC(NS(=O)(=O)OCC(Cl)(Cl)Cl)c1ccccc1)C(F)(F)F (stereo not given)	2	-1	533
C=CCN1C(=O)C2(OCCCO2)c2cc(Cl)ccc21	0	-1	190
